“And” between values parts separate entries of the source, which are not always exact repeats. Equal entries are not always repeated. Where two headings read alike, the source gives them in different places.
Columns and labels:
[1] = biological target: T1, frog AHR1β N325S mutant (Xenopus laevis, UniProt Q4QY30, N325S); assay: Velocity sedimentation analysis of [3H]TCDD binding; conditions: 2 nM [3H]TCDD, 18 hr at 4° C, sucrose gradients
[2] = biological target: mouse AHR^b-1 (Mus musculus, UniProt P30561); assay: Transactivation; format: cell-based
[3] = biological target: frog AHR1β S263P mutant (Xenopus laevis, UniProt Q4QY30, S263P); assay: Transactivation; format: cell-based
Method in brief: (§1)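 COS-7 cells in DMEM with 10% FBS (37°, 5% CO₂), 30,000/well, transfected 24 hours later in triplicate wells. Each well received 50 ng AHR construct, 50 ng X. laevis ARNT1, 20 ng pGudLuc6.1 (CYP1A1 enhancer, four XREs) and 3 ng pRL-TK, with empty vector to 300 ng. After 5 hours, graded TCDD was added (0.5% DMSO), and cells were lysed 18 hours later. EC50 came from regression of fractional firefly/Renilla response (vehicle-subtracted, max=1); n=3-4.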

[4] = biological target: frog AHR1β T256A mutant (Xenopus laevis, UniProt Q4QY30, T256A); assay: Transactivation; format: cell-based
Method in brief: as §1

[5] = tested on: AHR from the common tern; conditions: common tern AHR vs chicken AHR; cited from earlier work
[6] = biological target: X. laevis AHR1β (Xenopus laevis, UniProt Q4QY30); assay: Transactivation; format: cell-based
Method in brief: (§2)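 Same COS-7 co-transfection: AHR construct, X. laevis ARNT1, pGudLuc6.1 firefly reporter and pRL-TK control, total DNA 300 ng, triplicate wells. Graded FICZ (0.5% DMSO vehicle) was added 5 hours post-transfection. Cells were lysed 3 hours after dosing for dual luciferase. Firefly/Renilla ratio, minus vehicle, was normalized to each AHR's maximum. EC50 came from non-linear regression with background 0 and maximum 1; 3-4 replicates.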

[7] = biological target: frog AHR1β S371T mutant (Xenopus laevis, UniProt Q4QY30, S371T); assay: Transactivation; format: cell-based
Method in brief: as §1

[8] = tested on: AHR1α; conditions: AHR1α vs mouse AHR; cited from earlier work
[9] = tested on: mouse AHR S359A; conditions: S359A in mouse AHR vs wild type; cited from earlier work
[10] = biological target: frog AHR1β A370S mutant (Xenopus laevis, UniProt Q4QY30, A370S); assay: Transactivation; format: cell-based
[11] = tested on: chimeric AHR (frog AHR1β with mouse LBD); assay: Velocity sedimentation analysis of [3H]TCDD binding; parameters: species or system Xenopus laevis / mouse; conditions: 2 nM [3H]TCDD, 18 hr at 4° C, sucrose gradients
Method in brief: (§3)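 They were incubated 18 hr at 4 °C with 2 nM [3H]TCDD, then run on sucrose gradients in a vertical rotor. Peak-fraction dpm minus unprogrammed-lysate dpm gave specific binding, expressed relative to wild-type AHR1β. AHR input was checked by western blot. Three replicates.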

[12] = biological target: frog AHR1β A354S mutant (Xenopus laevis, UniProt Q4QY30, A354S); assay: Transactivation; format: cell-based
Method in brief: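 COS-7 cells (DMEM, 10% FBS, 37°, 5% CO2) were seeded at 30,000/well. After 24 h, triplicate wells were co-transfected with 50 ng AHR plasmid, 50 ng X. laevis ARNT1, 20 ng pGudLuc6.1 (mouse CYP1A1 enhancer, four XREs) and 3 ng pRL-TK, totalling 300 ng. Five hours later, cells received 0.5% DMSO or graded FICZ. Firefly/Renilla luciferase was read at 3 h, vehicle-subtracted and normalized to maximum. EC50 came from nonlinear regression (bottom 0, top 1). n=3-4.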

[13] = biological target: T2, frog AHR1β A354S/N325S mutant (Xenopus laevis, UniProt Q4QY30, A354S/N325S); assay: Velocity sedimentation analysis of [3H]TCDD binding; conditions: 2 nM [3H]TCDD, 18 hr at 4° C, sucrose gradients
Method in brief: as §3

[14] = biological target: T1, frog AHR1β N325S mutant; assay: Transactivation; format: cell-based
[15] = tested on: AHR1β; conditions: AHR1β vs mouse AHR; cited from earlier work
[16] = tested on: frog AHR1β; assay: Velocity sedimentation analysis of [3H]TCDD binding; parameters: species or system Xenopus laevis; conditions: 2 nM [3H]TCDD, 18 hr at 4° C, sucrose gradients
Method in brief: as §3

[17] = biological target: frog AHR1β S294Q mutant (Xenopus laevis, UniProt Q4QY30, S294Q); assay: Transactivation; format: cell-based
Method in brief: as §1

[18] = biological target: frog AHR1β KHSR mutant (R345K, D346H, T347S, G348R) (Xenopus laevis, UniProt Q4QY30, D346H/G348R/R345K/T347S); assay: Transactivation; format: cell-based
[19] = biological target: T2, frog AHR1β A354S/N325S mutant; assay: Transactivation; format: cell-based
[20] = biological target: frog AHR1β T256A/S263P mutant (Xenopus laevis, UniProt Q4QY30, S263P/T256A); assay: Transactivation; format: cell-based
Method in brief: as §1

[21] = biological target: chimeric frog AHR1β containing the mouse LBD (Xenopus laevis, UniProt P30561+Q4QY30); assay: Transactivation; format: cell-based
Method in brief: as §2

With `Clc1cc2c(cc1Cl)Oc1cc(Cl)c(Cl)cc1O2` [TCDD, 2,3,7,8-tetrachlorodibenzo-p-dioxin] the “TCDD binding (in words)” value [1] was “greater TCDD binding than either A354S or A370S”, the EC50 [2] was 0.5 ± 0.16 nM and the EC50 [3] was 23.7 ± 8.8 nM. For the same molecule, the EC50 [4] was 23.1 nM, the “fold lower TCDD affinity than AHR from chicken” value [5] was 7 fold and the EC50 [6] was 18.6 ± 4.7 nM. For the same molecule, the EC50 [7] was 13.5 ± 3.3 nM, the “fold lower TCDD affinity than mouse AHR” value [8] was “more than 25 fold” and the “reduction of TCDD binding” value [9] was 40%. The EC50 [10] was 1 ± 0.4 nM, the “fold greater TCDD responsiveness relative to AHR1β” value ([10]; A370S vs wild type AHR1β) was 18.6 fold and the “TCDD binding (in words)” value [11] was “greatest TCDD binding”. The EC50 [12] was 1.2 ± 0.4 nM, the “TCDD binding (in words)” value [13] was “approaching that of the chimera” and the EC50 [14] was 5.7 ± 1.6 nM. For the same molecule, the “fold greater TCDD responsiveness (EC50 decline) relative to AHR1β” value ([14]; N325S vs wild type AHR1β) was 3 fold and 3.2 fold, the “fold lower TCDD affinity than mouse AHR” value [15] was “more than 25 fold” and the “TCDD binding (in words)” value [16] was “barely detectable”. For the same molecule, the EC50 [17] was 25.9 ± 1.1 nM, the EC50 [18] was 23 nM and the EC50 ([19]; EC50 for reporter gene induction, TCDD, (24 hr), COS-7 cells, A354S/N325S) was 0.8 nM and 0.82 nM. The “fold greater TCDD responsiveness relative to AHR1β” value ([19]; N325S/A354S vs wild type AHR1β) was about 23 fold and the EC50 [20] was 20.6 ± 8 nM.

For `O=Cc1c2[nH]c3ccccc3c2cc2[nH]c3ccccc3c12` [FICZ, 6-formylindolo[3,2b]carbazole], the EC50 ([6]; read-out: EC50 for reporter gene induction, FICZ, (3 hr), COS-7 cells, AHR1β) was 0.08 nM, the “fold more responsive to FICZ than AHR1β” value ([21]; chimera vs AHR1β, 3 hr) was 2.7 fold and the EC50 ([21]; read-out: EC50 for reporter gene induction, FICZ, (3 hr), COS-7 cells, chimera) was 0.03 ± 0.01 nM. The “fold increase in FICZ responsiveness” value ([10]; A370S vs AHR1β, 3 hr) was “about 2 fold”, the EC50 ([10]; read-out: EC50 for reporter gene induction, FICZ, (3 hr), COS-7 cells, A370S) was 0.04 nM and the “FICZ responsiveness (in words)” value ([12]; A354S, 3 hr) was “restored responsiveness to a level comparable to the chimera”. For the same molecule, the EC50 ([12]; read-out: EC50 for reporter gene induction, FICZ, (3 hr), COS-7 cells, A354S) was 0.04 nM, the “fold increase in FICZ responsiveness” value ([14]; N325S vs AHR1β, 3 hr) was “about 2 fold” and the EC50 ([14]; read-out: EC50 for reporter gene induction, FICZ, (3 hr), COS-7 cells, N325S) was 0.07 nM.
